In ChEMBL document CHEMBL1126711, “The synthesis of novel GABA uptake inhibitors. 1. Elucidation of the structure-activity studies leading to the choice of (R)-1-[4,4-bis(3-methyl-2-thienyl)-3-butenyl]-3-piperidinecarboxylic acid (tiagabine) as an anticonvulsant drug candidate” (J Med Chem, 1993):

Legend:
Mus musculus [1] = experiment: In vivo anticonvulsant effect of DMCM-induced clonic seizures in mice at 15 mg/kg intraperitoneal dose expressed as effective dose; assay type: functional; conditions: ip
Summary of the method: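 Mice; test compound given ip. Clonic seizures induced with DMCM at 15 mg/kg ip. Inhibition of clonic seizures scored by observation, and ED50 expressed in mg/kg.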

[2] = In vitro inhibition of [3H]GABA uptake in rat synaptosomes; assay type: functional, subcellular, Brain
Summary of the method: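 Rat forebrain homogenized in ice-cold 0.32 M sucrose, spun 10 min at 600g at 4 °C, and the pellet resuspended in pH 7.4 Na/K/Ca/Mg phosphate-glucose buffer. Synaptosomes (0.1 mg protein) preincubated with test substance 8 min at 30 °C. [3H]GABA (final 0.9 nM) plus unlabeled GABA (final 0.9 nM) then added for a further 8 min, followed by filtration. Uptake in the presence of 500 μM nipecotic acid subtracted. IC50 is the mean of 3–7 determinations ± SE.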

[3] = Lipophilicity measured as partition between octanol and pH 7.4 buffer; assay type: physicochemical; conditions: octanol/pH 7.4 buffer
Mus musculus [4] = organism: Mus musculus; experiment: Anticonvulsant effect of DMCM-induced seizures in mice expressed as effective dose

SMILES	ED50 (Mus musculus [1])	IC50 [2]	also measured
Cc1ccccc1C(=CCCN1CCC[C@H](C(=O)O)C1)c1ccccc1C.Cl	1.3 mg/kg	–	–
Cl.O=C(O)C1CCCN(CCC=C(c2ccccc2)c2ccccc2)C1 (configuration not stated)	3.1 mg/kg	330 nM	–
Cc1ccsc1/C(=C\CCN1CCC[C@@H](C(=O)O)C1)c1cccs1	–	690 nM	–
O=C(O)C1CCCN(CCC=C(c2cccs2)c2cccs2)C1 (configuration not stated)	–	256 nM	–
Cc1ccsc1/C(=C\CCN1CCC=C(C(=O)O)C1)c1ccc(Cl)cc1Cl	–	320 nM	–
Cc1ccc(/C(=C/CCN2CCC[C@H](C(=O)O)C2)c2sccc2C)c(C)c1	–	264 nM	–
O=C(O)[C@H]1CCCN(CCC=C2c3ccccc3-c3ccccc32)C1	–	1920 nM	–
Cc1cc(Cl)ccc1/C(=C/CCN1CCC=C(C(=O)O)C1)c1sccc1C	–	300 nM	–
Cc1ccsc1/C(=C\CCN1CCC=C(C(=O)O)C1)c1cc(Cl)cc(Cl)c1	–	1860 nM	–
Cc1ccsc1C(=CCCN1CCC[C@@H](C(=O)O)C1)c1sccc1C.Cl [TIAGABINE HYDROCHLORIDE]	1.2 mg/kg	67 nM	logD [3]: 1.59
Cc1ccccc1C(OCCN1CCCC(C(=O)O)C1)c1ccccc1C (configuration not stated)	–	388 nM	–
Cc1ccsc1/C(=C\CCN1CCC=C(C(=O)O)C1)c1cccs1.Cl	2.1 mg/kg	112 nM	–
Cc1ccsc1C(=CCCN1CCC[C@H](C(=O)O)C1)c1sccc1C	–	218 nM	–
COc1ccc(C(OCCN2CCCC(C(=O)O)C2)c2ccc(OC)cc2)cc1 (configuration not stated)	–	> 3000 nM	–
Cl.Cn1cccc1/C(=C\CCN1CCC=C(C(=O)O)C1)c1ccccc1	1.8 mg/kg	130 nM	–
Cl.O=C(O)C1=CCCN(CCC=C(c2ccccc2)c2ccccc2)C1	3.6 mg/kg	341 nM	–
Cc1ccsc1/C(=C\CCN1CCC=C(C(=O)O)C1)c1ccc(Cl)cc1	–	848 nM	–
CN1C(=O)CN=C(c2ccccc2)c2cc(Cl)ccc21 [DIAZEPAM]	–	–	ED50 (Mus musculus [4]): 2.5 mg/kg
Cc1ccsc1/C(=C\CCN1CCC[C@H](C(=O)O)C1)c1cccs1.Cl	2.5 mg/kg	60 nM	–
Cc1ccsc1C(=CCCN1CCCC(C(=O)O)C1)c1sccc1C.Cl (configuration not stated)	2.6 mg/kg	87 nM	–
Cc1ccsc1C(=CCCN1CCC=C(C(=O)O)C1)c1sccc1C.Cl	1.8 mg/kg	138 nM	–
O=C(O)C1CCCN(CCOC(c2ccccc2)c2ccccc2)C1 (configuration not stated)	–	1370 nM	–
Cc1ccccc1/C(=C/CCN1CCC=C(C(=O)O)C1)c1sccc1C.Cl	1.9 mg/kg	130 nM	–
Cc1ccccc1/C(=C/CCN1CCC[C@H](C(=O)O)C1)c1sccc1C.Cl	1.2 mg/kg	–	–
Cc1ccsc1/C(=C\CCN1CCCC(C(=O)O)C1)c1ccccc1 (configuration not stated)	–	290 nM	–
O=C(O)C1=CCCN(CC/C=C(/c2ccccc2)c2cccs2)C1	–	265 nM	–
Cc1ccsc1/C(=C\CCN1CCC[C@H](C(=O)O)C1)c1c(C)cccc1C	–	247 nM	–
